The record followed here is ChEMBL document CHEMBL1132120, “Identification of highly selective inhibitors of collagenase-1 from combinatorial libraries of diketopiperazines” (J Med Chem, 1999).

One test has as its target T1, Interstitial collagenase (Homo sapiens, UniProt P03956).
T1 sequence (P03956 whole entry): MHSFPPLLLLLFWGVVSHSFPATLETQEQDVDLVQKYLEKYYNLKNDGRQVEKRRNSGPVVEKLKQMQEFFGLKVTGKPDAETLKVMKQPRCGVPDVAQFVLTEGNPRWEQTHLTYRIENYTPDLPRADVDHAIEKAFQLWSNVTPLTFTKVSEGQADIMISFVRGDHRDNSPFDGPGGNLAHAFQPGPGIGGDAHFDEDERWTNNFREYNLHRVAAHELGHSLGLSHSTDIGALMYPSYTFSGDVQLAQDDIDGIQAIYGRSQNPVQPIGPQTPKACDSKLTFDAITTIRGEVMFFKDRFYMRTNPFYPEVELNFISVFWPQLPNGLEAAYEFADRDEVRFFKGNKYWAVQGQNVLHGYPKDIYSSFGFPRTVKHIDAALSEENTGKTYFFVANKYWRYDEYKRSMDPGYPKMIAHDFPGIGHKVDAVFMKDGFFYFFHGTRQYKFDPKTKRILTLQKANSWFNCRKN
The test is described as follows: Inhibitory activity against Matrix metalloprotease-1. The gist of the method: (§1)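 Recombinant enzymes: C-terminally truncated collagenase-1, gelatinase-B and stromelysin. IC50 from nonlinear fit of rate versus inhibitor concentration to v = V0/(1+[I]/IC50). Values are the average of two or more independent determinations, SD ±20% or better.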

Test [1] deals with Matrix metalloproteinase-9 (Homo sapiens, UniProt P14780). The test is described as follows: Inhibitory activity against Matrix metalloprotease-9. Set-up: species or system Komagataella pastoris. In a few lines: as §1
Test [2] can be described thus: Inhibitory activity against stromelysin. The gist of the method: as §1

Molecules are shown by their SMILES. pIC50: −log10 of the molar value. Where only a bound is given, the exact number is not on record here.

Chain of Matrix metalloproteinase-9 (P14780 whole entry): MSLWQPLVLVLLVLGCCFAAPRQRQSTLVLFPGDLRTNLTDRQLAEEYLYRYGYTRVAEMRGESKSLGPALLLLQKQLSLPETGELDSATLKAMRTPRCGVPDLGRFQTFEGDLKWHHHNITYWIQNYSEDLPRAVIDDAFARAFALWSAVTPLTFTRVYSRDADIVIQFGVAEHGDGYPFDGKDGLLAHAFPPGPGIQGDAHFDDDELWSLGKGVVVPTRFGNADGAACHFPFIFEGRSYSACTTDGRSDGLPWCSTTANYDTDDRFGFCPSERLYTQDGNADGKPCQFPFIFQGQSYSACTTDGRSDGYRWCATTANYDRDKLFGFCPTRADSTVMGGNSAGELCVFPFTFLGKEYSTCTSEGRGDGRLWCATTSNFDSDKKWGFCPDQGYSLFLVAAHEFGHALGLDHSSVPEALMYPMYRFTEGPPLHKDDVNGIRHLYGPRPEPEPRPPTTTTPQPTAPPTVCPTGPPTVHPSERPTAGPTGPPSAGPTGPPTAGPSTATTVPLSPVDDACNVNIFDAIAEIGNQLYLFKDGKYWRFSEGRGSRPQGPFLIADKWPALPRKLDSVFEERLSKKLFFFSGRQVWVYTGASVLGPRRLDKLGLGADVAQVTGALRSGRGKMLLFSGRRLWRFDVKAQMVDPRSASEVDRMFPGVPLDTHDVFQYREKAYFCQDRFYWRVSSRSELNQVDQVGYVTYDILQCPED

Regarding `CC(C)(C)NC(=O)C(c1ccc(-c2ccccc2)cc1)N1C(=O)[C@H](CS)NC(=O)[C@@H]1Cc1ccc([N+](=O)[O-])cc1` (some centres undefined), the pIC50 against Interstitial collagenase was 6.99; in test [1], 5.37.
On the same counts, the results for `CC(C)(C)NC(=O)C(C1CC1)N1C(=O)[C@H](CS)NC(=O)[C@@H]1Cc1ccc([N+](=O)[O-])cc1` (some centres undefined) are 7.43 and 5.93.
For the compound `CCCN1C(=O)[C@H](CS)NC(=O)[C@@H]1Cc1ccc([N+](=O)[O-])cc1`, the values for the pIC50 (on Interstitial collagenase; in test [1]; in test [2]) were 7.19, 5.54 and under 4.70, respectively.
On to `CC(C)(C)NC(=O)C(Cc1ccccc1)N1C(=O)[C@H](CS)NC(=O)[C@@H]1Cc1ccc([N+](=O)[O-])cc1` (some centres undefined), for which the pIC50 was 7.43 against Interstitial collagenase and 5.92 in test [1].
The matching figures for `COc1ccc(C(C(=O)NC(C)(C)C)N2C(=O)[C@H](CS)NC(=O)[C@@H]2Cc2ccc([N+](=O)[O-])cc2)cc1` (some centres undefined): 7.68 and 5.89.
As to `CCc1ccc(C(C(=O)NC(C)(C)C)N2C(=O)[C@H](CS)NC(=O)[C@@H]2Cc2ccc([N+](=O)[O-])cc2)cc1` (some centres undefined), the pIC50 on Interstitial collagenase is 7.39; in test [1], 5.59.
`CC(C)(C)NC(=O)C(c1ccccc1)N1C(=O)[C@H](CS)NC(=O)[C@@H]1Cc1ccc([N+](=O)[O-])cc1` (some centres undefined): the pIC50 against Interstitial collagenase was 7.60; in test [1], 5.89.
Turning to `O=C1N[C@@H](CS)C(=O)N(Cc2ccc3ccccc3n2)[C@H]1Cc1ccc([N+](=O)[O-])cc1`, the pIC50 against Interstitial collagenase was 7.13; in test [1], 5.77; in test [2], under 4.70.
The matching figures for `CCCN1C(=O)[C@H](CS)NC(=O)[C@@H]1Cc1ccc(NC(C)=O)cc1`: under 4.40, under 4.40 and under 4.40.
With `CCCCOc1ccc(C(C(=O)NC(C)(C)C)N2C(=O)[C@H](CS)NC(=O)[C@@H]2Cc2ccc([N+](=O)[O-])cc2)cc1` (some centres undefined), the pIC50 is 7.14 on Interstitial collagenase and 5.49 in test [1].
Take `COc1ccc(CN2C(=O)[C@H](CS)NC(=O)[C@@H]2CC2CCCCC2)cc1`: the pIC50 in test [2] was 5.42.
For the compound `CC(C)CC(C(=O)NC(C)(C)C)N1C(=O)[C@H](CS)NC(=O)[C@@H]1Cc1ccc([N+](=O)[O-])cc1` (some centres undefined), the pIC50 against Interstitial collagenase is 7.62; in test [1], 6.24.
On the same counts, the results for `CCCCCCCC(C(=O)NC(C)(C)C)N1C(=O)[C@H](CS)NC(=O)[C@@H]1Cc1ccc([N+](=O)[O-])cc1` (some centres undefined) are 7.44 and 5.82.
For `COc1ccc(CN2C(=O)[C@H](CS)NC(=O)[C@@H]2Cc2ccccc2)cc1`, the pIC50 on Interstitial collagenase was 6.96; in test [1], 6.40; in test [2], 5.40.
`COc1ccc(CSC[C@H]2C(=O)N[C@@H](CS)C(=O)N2Cc2ccc(OC)cc2)cc1`: the pIC50 is 6.51 on Interstitial collagenase, 7.28 in test [1] and 5.96 in test [2].
As for `COc1ccc(CN2C(=O)[C@H](CS)NC(=O)[C@@H]2Cc2ccc([N+](=O)[O-])cc2)cc1`, the pIC50 on Interstitial collagenase is 7.33; in test [1], 5.92; in test [2] it was under 4.40.
On to `CC(C)(C)NC(=O)C(c1ccc(Oc2ccccc2)cc1)N1C(=O)[C@H](CS)NC(=O)[C@@H]1Cc1ccc([N+](=O)[O-])cc1` (some centres undefined), for which the pIC50 against Interstitial collagenase was 6.97; in test [1], 5.36.

The term pIC50 denotes the IC50 on a negative log10 scale, so that one unit is a factor of ten.
